BaF3 parental = parental Ba/F3 viability inhibition as JAK2V617F counter-screen | actives 1.1% (n = 220,000) | inhibition, % at 5.6 µM | AID 1486 | CellTiter-Glo ATP luminescence;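 active means inhibition above a per-campaign cutoff, the mean inhibition of all tested compounds plus 3 SD, cut at about 27% in these data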;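 further: 0% = DMSO wells and 100% = JAK Inhibitor I control wells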
MT stabilizer = stabilizes microtubules in HeLa cells. HeLa tubulin immunostaining HCS, 24 h; share of cells brighter than vehicle mean+2SD. % tubulin-high responders, % at 10 µM. actives 0.83% (n = 200,000). AID 2205;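 active means plate Z-score above 3 for both tubulin-high and condensed-nucleus cell shares, with cell loss under 80%, at 10 µM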;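 further: anti alpha tubulin signal scored within the nucleus-defined area of each cell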
IEC-6 cytotox = counter-screen for KLF5 inhibitors: cytotoxicity in IEC-6 cells. IEC-6 cytotoxicity, luminescence viability. inhibition, % at 5 µM. actives 0.78% (n = 290,000). AID 1825; in the data active means inhibition above about 22%;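 further: 0% = plate median of test compound wells and 100% = cytotoxic reference compound wells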
b-catenin transl = beta-catenin nuclear translocation modulation; actives 0.3% (n = 190,000); nuclear translocation activity, % at 5 µM; HeLa beta-catenin nuclear translocation, immunofluorescence imaging;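 active means nuclear translocation activity above 50% at 5 µM, with a well cell count of 50 or more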;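 further: per-cell ratio of nuclear to cytoplasmic median beta-catenin stain intensity; plate controls were DMSO negative control for no effect and GSK-3 inhibitor IX positive control for full effect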
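System: Human HeLa cells, endogenous beta-catenin | Compound dosing: 5 µM primary, 0.02–20 µM confirmation | Timing: 24 h compound exposure at 37°C, 5% CO2 | Measured by: Fluorescence imaging of beta-catenin antibody stain plus DAPI | Read-out basis: % activation of per-cell nuclear versus cytoplasmic median beta-catenin signal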
Ba/F3 V617F tox = lowers viability of Ba/F3 cells expressing EpoR and JAK2V617F. ATP luminescence. inhibition, % at 5.6 µM. actives 1.1% (n = 220,000);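 active means inhibition above the campaign mean plus 3 SD over all tested compounds, cut at about 24% in these data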;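 further: cytokine-independent growth of Ba/F3 cells driven by EpoR plus mutant JAK2; 0% = DMSO-treated cells and 100% = JAK inhibitor I control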
APP 5UTR inh = APP translation inhibition; SH-SY5Y APP 5'UTR-luciferase reporter, luminescence; inhibition, % at 2 µM; actives 0.82% (n = 190,000); AID 1285;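 active means inhibition above a set limit, derived from the sample mean plus 3 SD, cut at about 45% in these data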
* marks the source's active call; other numbers are inactive results; x = not tested or not shown. Compounds with a hit are over-represented: about 2.2% of the library has one in this group of screens.

SMILES	BaF3 parental	MT stabilizer	IEC-6 cytotox	b-catenin transl	Ba/F3 V617F tox	APP 5UTR inh
CCCC(=NCCc1c(C)[nH]c2ccccc12)C1=C(O)CC(c2ccccc2)CC1=O (stereo not given)	5.5	25.7*	-10.0	131.9*	0.0	84.2*
CC(C)(C)c1ccc(-c2nc(C#N)c(N3CCC(C(N)=O)CC3)o2)cc1	x	x	4.6	x	x	x
Cc1cc(C)n(-c2nc(Nc3ccccc3C)nc(-n3nc(C)cc3C)n2)n1	-3.1	3.5	2.1	0.0	-0.6	-10.7
C=CCn1c(O)c(N=NC(=O)OCC)c2ccccc21	3.9	2.4	-2.6	-1.1	-2.0	12.6
NC(=O)c1sc2nc3c(c(-c4cccs4)c2c1N)CCCC3	-0.3	1.8	-10.4	0.9	-0.8	46.2*
Cc1ccccc1OCC(=O)Nc1ccc(N2CCN(C(=O)c3ccco3)CC2)cc1	x	x	0.9	x	x	x
O=C(N/N=C/c1ccco1)c1cc2ccccc2o1	x	x	-0.5	x	x	x
CO/N=C\CC(=O)Nc1ccc(Oc2ccccc2)cc1	2.4	26.9*	10.2	164.8*	1.7	68.5*
CC1=CC(=C2C=CC(=O)C=C2)C=C(C)N1C	60.2*	x	-2.1	-0.1	72.8*	x
COc1ccc(-c2noc(=O)n2Cc2cc(C)ccc2C)cc1	2.3	11.4*	-1.3	4.2	-3.5	7.9
COCCN(C(=O)CCC(=O)Nc1nccs1)C(C(=O)NCCC(C)C)c1ccc(OC)cc1 (stereo not given)	x	x	-1.0	x	x	x
COc1ccc(O)c(/C=N/NC(=O)c2ccc(OCc3cccc(Br)c3)cc2)c1	3.1	1.5	-0.9	-0.3	-1.5	65.5*
COc1cccc(/C=N/Nc2snc(SC)c2C#N)c1O	10.8	2.5	7.4	3.8	4.6	-60.2
O=C1/C(=C/c2ccccc2[N+](=O)[O-])COc2ccccc21	-3.3	6.4	2.4	1.3	3.7	85.9*
CC(C)(C)C1=CC=C(C(C)(C)C)C(=O)C1=O	1.3	x	2.6	0.1	-0.1	x
COc1ccc(Cn2nnc3c(=O)[nH]c(C4CCN(S(=O)(=O)c5ccc(C)cc5)CC4)nc32)cc1	x	x	-1.5	x	x	x
CCCCNC(C(=O)Nc1cccc(S(=O)(=O)N2CCOCC2)c1)c1ccccc1 (stereo not given)	35.9*	4.3	-6.5	-3.6	-0.1	-3.7
O=[N+]([O-])c1ccc(N/N=C/c2c[nH]c3ccccc23)cc1	31.9*	3.9	11.3	1.0	52.2*	8.2
COc1ccc(-c2nc(-c3cccc(C)c3)nc(N3CCN(C)CC3)c2C#N)cc1	2.2	39.2*	1.9	21.2	3.6	9.8
Cc1cc(OCC[N+]2(C)CCCCC2)nc2ccccc12	47.6*	1.1	-8.7	-2.8	49.9*	x
CSc1nnc(NC(=O)c2nc(S(=O)(=O)Cc3ccccc3F)ncc2Cl)s1	x	x	2.7	x	x	x
CCc1nn(C(C)C(=O)N(C)Cc2ccccc2)c(=O)c2cc3occc3n12 (stereo not given)	x	x	-5.0	x	x	x
COc1cccc2c1OCC(C(=O)O)C2 (stereo not given)	8.3	1.9	-5.1	0.7	-0.5	0.9
CCCCCCCOc1ccc(OC(=O)c2cccnc2)cc1	43.8*	2.4	13.4	2.8	57.8*	-2.6
COc1ccc(-c2csc(NC(=O)C3CCN(C(=O)c4ccc(F)cc4)CC3)n2)cc1OC	x	x	-4.1	x	x	x
SMILES	BaF3 parental	MT stabilizer	IEC-6 cytotox	b-catenin transl	Ba/F3 V617F tox	APP 5UTR inh
Cc1ccccc1-c1cnn(-c2cccc([N+](=O)[O-])c2)c1N	8.5	3.2	-3.6	2.6	2.2	-7.7
CC(C)C(=O)c1cn(CC(=O)NCc2ccco2)c2ccccc12	2.8	3.7	2.8	-3.9	1.7	-13.0
Cc1ccc(-c2csc(-c3c[nH]c4ccccc34)n2)c(C)c1	1.9	37.1*	6.1	1.9	2.9	-30.6
COC(=O)c1c(NC(=O)C2CCCCC2)sc2c1CC(C)(C)NC2(C)C	x	x	-11.3	x	x	x
CCOC(=O)N1CCN(C(=O)CN(c2ccc(Oc3ccccc3)cc2)S(C)(=O)=O)CC1	34.1*	2.1	-4.8	-0.2	-2.1	21.5
Cc1ccc(OCCN2CCN(c3ncnc4sc(C)c(C)c34)CC2)cc1	27.9*	0.9	3.5	-9.7	8.9	x
Cc1ccc(NC(=O)N2CCCC2C(=O)NCCC2=CCCCC2)cc1 (stereo not given)	-1.4	1.6	0.4	-5.9	-2.5	48.4*
